The test system of one series is Caco-2 cells monolayer. The series is described as follows: In vitro transport across the Caco-2 cells monolayer. It is filed as in vitro ADME. To be noted: 80 μg/mL equivalent drug, up to 240 min. In a few lines:
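Caco-2 cells in RPMI with 10% FBS and 1% penicillin/streptomycin (37 °C, 5% CO2) seeded at 10 × 10⁴ cells/insert on Geltrex-coated 0.3 μm polycarbonate inserts, fed every 2 days for 21 days. Only monolayers with TEER > 300 Ω·cm² were used. Test compound was dispersed in medium and applied apically. Basolateral samples at 30–240 min were replaced with warm medium. Three inserts per time point; HPLC.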

The nature of series [1]: Screening solubility of sorafenib in oils, surfactants and cosolvents. It counts as physicochemical. Conditions: 37 °C, thermodynamic from solid.

Structures can show the parent of a compound that is named as a salt.

The source of these data is publication PMC10139733 (Journal of drug delivery science and technology, 2023).

With `CNC(=O)c1cc(Oc2ccc(NC(=O)Nc3ccc(Cl)c(C(F)(F)F)c3)cc2)ccn1` [sorafenib, Sorafenib tosylate], the “Penetration of sorafenib across the monolayer, apical to basolateral” value in the series on Caco-2 cells monolayer is “absolutely no penetration”. For the same compound, the solubility at 24 h in series [1] (capmul MCM (oil), oil or lipid) was 5160 ± 800 µg/mL; in series [1] (captex 355 (oil), oil or lipid), 42.8 ± 7.6 µg/mL; in series [1] (carpyol 90 (oil), oil or lipid), 279 ± 6.5 µg/mL; in series [1] (corn oil, oil or lipid), 53 ± 13.7 µg/mL; in series [1] (ethanol (cosolvent), organic solvent or mixture), 5800 ± 800 µg/mL; in series [1] (isopropyl myristate (oil), oil or lipid) it was 37.9 ± 7.2 µg/mL. The solubility at 24 h amounted to 350 ± 50 µg/mL in series [1] (labrafil M 1944 CS (oil), oil or lipid); 279 ± 44.9 µg/mL in series [1] (labrafil M 2125 CS (oil), oil or lipid); 298 ± 184 µg/mL in series [1] (lauroglycol (oil), oil or lipid); 47.6 ± 25.2 µg/mL in series [1] (mineral oil, oil or lipid); 35 ± 0.6 µg/mL in series [1] (olive oil, oil or lipid); 900 ± 500 µg/mL in series [1] (peceol (oil), oil or lipid). The solubility at 24 h worked out at 64 ± 49.3 µg/mL in series [1] (soybean oil, oil or lipid) and 113 ± 62.5 µg/mL in series [1] (triacetin (oil), oil or lipid).
